Results published in ChEMBL document CHEMBL2417362, “Truncation of the peptide sequence in bifunctional ligands with mu and delta opioid receptor agonist and neurokinin 1 receptor antagonist activities” (Bioorg Med Chem Lett, 2013).
Calls of active or inactive are those of the source. No cut-off for these calls is given here. Non-standard residues stand in square brackets, D forms with d. Residues, ends and D or L forms follow the SMILES beside them. *: point of attachment. OBzl(3,5-(CF3)2) = FC(F)(F)c1cc(CO*)cc(C(F)(F)F)c1

Experiments:
[1] = molecular target: Substance-P receptor (Homo sapiens, UniProt P25103); assay: Displacement of [3H]substance P from human NK1 receptor expressed in CHO cells; assay type: cell-based
[2] = molecular target: Substance-P receptor (Cavia porcellus) (UniProt P30547); assay: Antagonist activity at NK1 receptor in guinea pig ileum assessed as inhibition of substance P-induced muscle contraction; assay type: tissue-based
[3] = molecular target: Mu-type opioid receptor (Cavia porcellus) (UniProt P97266); assay: Agonist activity at mu opioid receptor in guinea pig ileum assessed as inhibition of electrically-stimulated muscle contraction at 1 uM; assay type: tissue-based
[4] = system: Rattus norvegicus; assay: Antiallodynic activity in po dosed spinal nerve ligated Sprague-Dawley rat assessed as attenuation of SNL-induced tactile allodynia; assay type: functional, organism-based
In short: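 Spinal nerve ligated rats dosed orally; tactile (von Frey) and thermal hypersensitivity compared with vehicle.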

[5] = system: Rattus norvegicus; assay: Antinociceptive activity in Sprague-Dawley rat assessed as […] at 10 ug/5 uL administered intrathecally; assay type: functional, organism-based
In short: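 Non-injured rats given intrathecal 10 µg/5 µL in 10% DMSO/90% distilled water; hind paw withdrawal latency to radiant heat (Hargreaves) read 15 min after injection and compared with vehicle.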

[6] = system: Rattus norvegicus; assay: Antiallodynic activity in intrathecally dosed spinal nerve ligated Sprague-Dawley rat assessed as attenuation of SNL-induced tactile allodynia; assay type: functional, organism-based
In short: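 Spinal nerve ligated rats given intrathecal doses, expressed as µg/5 µL, with 10% DMSO/water as vehicle; tactile allodynia measured by von Frey and compared with vehicle over time.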

Sequence of Substance-P receptor (Cavia porcellus) (P30547 whole entry): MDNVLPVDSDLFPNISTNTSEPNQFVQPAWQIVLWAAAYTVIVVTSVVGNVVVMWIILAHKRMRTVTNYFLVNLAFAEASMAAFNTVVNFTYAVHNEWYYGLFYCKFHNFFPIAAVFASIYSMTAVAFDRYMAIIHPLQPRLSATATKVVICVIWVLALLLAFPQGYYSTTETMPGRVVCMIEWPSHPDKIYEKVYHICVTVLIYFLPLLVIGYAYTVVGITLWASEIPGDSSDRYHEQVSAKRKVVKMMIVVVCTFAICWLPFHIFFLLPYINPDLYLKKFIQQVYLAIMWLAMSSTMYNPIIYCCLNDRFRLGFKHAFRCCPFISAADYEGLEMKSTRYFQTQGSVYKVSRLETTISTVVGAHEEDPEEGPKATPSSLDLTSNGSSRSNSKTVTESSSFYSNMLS
Sequence of Substance-P receptor (P25103 whole entry): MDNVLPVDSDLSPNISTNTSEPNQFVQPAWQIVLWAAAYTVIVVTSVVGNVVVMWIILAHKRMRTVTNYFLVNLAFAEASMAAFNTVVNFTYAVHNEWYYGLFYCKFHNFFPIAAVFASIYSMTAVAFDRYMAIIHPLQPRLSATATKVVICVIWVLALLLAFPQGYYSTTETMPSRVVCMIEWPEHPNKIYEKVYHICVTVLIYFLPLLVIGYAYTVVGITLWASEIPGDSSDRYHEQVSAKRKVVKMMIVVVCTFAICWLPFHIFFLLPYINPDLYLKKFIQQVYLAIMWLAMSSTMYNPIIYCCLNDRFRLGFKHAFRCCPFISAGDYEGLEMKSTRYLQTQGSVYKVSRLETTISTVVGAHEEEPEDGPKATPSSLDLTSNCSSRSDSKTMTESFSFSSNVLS
Sequence of Mu-type opioid receptor (Cavia porcellus) (P97266 whole entry): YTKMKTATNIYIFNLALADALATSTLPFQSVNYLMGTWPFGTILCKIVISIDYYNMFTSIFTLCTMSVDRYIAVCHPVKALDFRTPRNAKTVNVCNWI

SMILES	Ke [2]	also measured
CSCC[C@H](NC(=O)[C@H](Cc1ccccc1)NC(=O)CNC(=O)[C@@H](C)NC(=O)[C@@H](N)Cc1ccc(O)cc1)C(=O)NC(C)(C)C(=O)N[C@@H](CC(C)C)C(=O)N[C@@H](Cc1c[nH]c2ccccc12)C(=O)OCc1cc(C(F)(F)F)cc(C(F)(F)F)c1	12 nM	Ki [1]: 0.12 nM
CSCC[C@H](NC(=O)[C@H](Cc1ccccc1)NC(=O)CNC(=O)[C@@H](C)NC(=O)[C@@H](N)Cc1ccc(O)cc1)C(=O)N1CCC[C@@H]1C(=O)N[C@@H](CC(C)C)C(=O)N[C@@H](Cc1c[nH]c2ccccc12)C(=O)OCc1cc(C(F)(F)F)cc(C(F)(F)F)c1	29 nM	inhibition [3]: 25%
CSCC[C@H](NC(=O)[C@H](Cc1ccccc1)NC(=O)CNC(=O)[C@@H](C)NC(=O)[C@@H](N)Cc1ccc(O)cc1)C(=O)NC1(C(=O)N[C@@H](CC(C)C)C(=O)N[C@@H](Cc2c[nH]c3ccccc23)C(=O)OCc2cc(C(F)(F)F)cc(C(F)(F)F)c2)CCCC1	2 nM	
C[C@@H](NC(=O)[C@@H](N)Cc1ccc(O)cc1)C(=O)NCC(=O)N[C@@H](Cc1ccccc1)C(=O)NCC(=O)N[C@@H](Cc1c[nH]c2ccccc12)C(=O)OCc1cc(C(F)(F)F)cc(C(F)(F)F)c1 (H-Y[dA]GFGW-{OBzl(3,5-(CF3)2)})	59 nM	Activity [4]: inactive; Activity [5]: Active; Activity [6]: Dose-dependent effect
CC(C)C[C@H](NC(=O)[C@H](Cc1ccccc1)NC(=O)CNC(=O)[C@@H](C)NC(=O)[C@@H](N)Cc1ccc(O)cc1)C(=O)N[C@@H](Cc1c[nH]c2ccccc12)C(=O)OCc1cc(C(F)(F)F)cc(C(F)(F)F)c1 (H-Y[dA]GFLW-{OBzl(3,5-(CF3)2)})	2 nM	
CSCC[C@H](NC(=O)[C@H](Cc1ccccc1)NC(=O)CNC(=O)[C@@H](C)NC(=O)[C@@H](N)Cc1ccc(O)cc1)C(=O)N[C@@H](C)C(=O)N[C@@H](CC(C)C)C(=O)N[C@@H](Cc1c[nH]c2ccccc12)C(=O)OCc1cc(C(F)(F)F)cc(C(F)(F)F)c1 (H-Y[dA]GFMALW-{OBzl(3,5-(CF3)2)})	380 nM	
C[C@@H](NC(=O)[C@@H](N)Cc1ccc(O)cc1)C(=O)NCC(=O)N[C@@H](Cc1ccccc1)C(=O)N1CCCC1C(=O)N[C@@H](Cc1c[nH]c2ccccc12)C(=O)OCc1cc(C(F)(F)F)cc(C(F)(F)F)c1 (single isomer, unassigned)	1.8 nM	
